One test concerns NCI-H69 cells. Kind of test: Phospholipase C / [3H]IP stimulation in SCLC cells NCI-H69. The following applies: 0.1 uM peptide alone, 37C, 60 min, mean ± SEM, at least 4 experiments. The class given is cell-based, human.
A further test deals with NCI-N417 cells. Kind of test: Phospholipase C / [3H]IP stimulation in SCLC cells NCI-N417. The class given is cell-based, human. The following applies: 0.1 uM peptide alone, 37C, 60 min, mean ± SEM, at least 4 experiments. An outline of the steps: (§1)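 SCLC suspension cells (1 × 10^6 cells/ml) were labelled 24 h at 37C with myo-[2-3H]inositol in RPMI with 2% FBS. Cells were washed, held 10 min in PBS pH 7.0 with 20 mM LiCl, then resuspended in HEPES pH 7.4 buffer with LiCl, EGTA, glucose and BSA. Peptide exposure was 60 min at 37C, stopped with ice-cold HCl/methanol. Total [3H]IP was eluted from anion-exchange resin and counted by scintillation; values are expressed as experimental/control.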

The test system of a further test is NCI-H209 cells. Kind of test: Phospholipase C / [3H]IP stimulation in SCLC cells NCI-H209. The class given is cell-based, human. The following applies: 0.1 uM peptide alone, 37C, 60 min, mean ± SEM, at least 4 experiments.
The subject of a further test is NCI-N592 cells. Kind of test: Phospholipase C / [3H]IP stimulation in SCLC cells NCI-N592. The class given is cell-based, human. The following applies: 0.1 uM peptide alone, 37C, 60 min, mean ± SEM, at least 4 experiments. An outline of the steps:
as §1

The subject of another test is Antiserum 8684. Kind of test: GRP18-27gly #8684 RIA cross-reactivity. The class given is binding, rabbit. The following applies: 125I-labeled GRP-gly tracer; GRP18-27gly standard.

Ends that are not written are not given here.

Consider `CSCC[C@H](NC(=O)[C@H](CC(C)C)NC(=O)[C@H](Cc1c[nH]cn1)NC(=O)CNC(=O)[C@@H](NC(=O)[C@H](C)NC(=O)[C@H](Cc1c[nH]c2ccccc12)NC(=O)[C@H](Cc1c[nH]cn1)NC(=O)[C@H](CC(N)=O)NC(=O)CNC(=O)[C@H](CCCNC(=N)N)NC(=O)[C@@H]1CCCN1C(=O)[C@H](Cc1ccc(O)cc1)NC(=O)[C@H](CCSC)NC(=O)[C@H](CCCCN)NC(=O)[C@@H](NC(=O)[C@H](CC(C)C)NC(=O)[C@@H](NC(=O)[C@@H](NC(=O)CNC(=O)CNC(=O)CNC(=O)[C@H](C)NC(=O)[C@@H]1CCCN1C(=O)[C@H](CC(C)C)NC(=O)[C@@H]1CCCN1C(=O)[C@@H](N)C(C)C)[C@@H](C)O)C(C)C)[C@@H](C)O)C(C)C)C(N)=O` [GRP, gastrin releasing peptide], for which the “Phospholipase C activity, Experimental/control” value is reported as 1.23±0.07 with NCI-H69 cells, 1.03±0.01 in the test on NCI-N417 cells, 1.11±0.04 in the test with NCI-H209 cells and 1.03±0.04 in the test on NCI-N592 cells.
Turning to “GRP1-27: amidated form of gastrin releasing peptide 1-27 (VPLPAGGGTVLTKMYPRGNHWAVGHLM-NH2; UniProt P07492 24-50, looked up)”, the “cross-reactivity with antiserum 8684” value in the test on Antiserum 8684 is given as 60%.
Take “GRP18-27: amidated GRP18-27; differs from bombesin by a Gln to His substitution at position 20”: in the test on Antiserum 8684, the “cross-reactivity with antiserum 8684” value is listed as 60%.
Consider “[D-Phe^6, β-Ala^11, Phe^13, Nle^14] Bn(6-14)”, for which the “Phospholipase C activity, Experimental/control” value came to 1.31±0.04 in the test on NCI-H69 cells, 3.14±0.34 in the test on NCI-N417 cells, 1.17±0.03 with NCI-H209 cells and 1.05±0.04 in the test with NCI-N592 cells.
For bombesin, the “cross-reactivity with antiserum 8684” value in the test with Antiserum 8684 is “less than 1%”.
